Data taken from publication PMC7607594 (BMJ Open Diabetes Research & Care, 2020).

Legend:
GLP-1r = biological target: T1, GLP-1r (Sus scrofa, UniProt A0ACM8QMX0); test: GLP-1r PET imaging with compartmental kinetic analysis; assay type: in vivo, Yucatan mini-pigs; details: 2-tissue compartment model, mean±SEM
T1 sequence (A0ACM8QMX0 24-463): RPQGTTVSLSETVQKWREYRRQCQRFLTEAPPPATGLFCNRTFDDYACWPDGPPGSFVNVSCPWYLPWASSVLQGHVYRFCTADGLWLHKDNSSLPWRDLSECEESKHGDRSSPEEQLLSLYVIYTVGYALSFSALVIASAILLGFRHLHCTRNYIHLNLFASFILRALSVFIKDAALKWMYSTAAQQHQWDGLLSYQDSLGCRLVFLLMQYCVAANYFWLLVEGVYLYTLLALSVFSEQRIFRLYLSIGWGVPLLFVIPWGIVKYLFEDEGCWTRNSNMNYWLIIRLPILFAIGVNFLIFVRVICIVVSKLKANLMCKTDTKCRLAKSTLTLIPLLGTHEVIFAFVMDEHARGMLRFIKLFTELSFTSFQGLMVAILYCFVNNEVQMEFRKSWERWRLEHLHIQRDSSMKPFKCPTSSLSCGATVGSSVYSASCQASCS
Summary of the method: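 Adult Yucatan mini-pigs, lean or obese, anesthetized; a 68Ga-labeled GLP-1r agonist radiotracer at 0.2 MBq/kg was given IV over 30 s. A dynamic abdominal PET-CT scan ran for 60 min in 30 frames, either fasted or at euglycemic–hyperinsulinemic clamp plateau (insulin 120 mU kg−1 h−1, 20% glucose). Arterial input came from an external arteriovenous loop gamma detector. Vs came from a 2-tissue compartment fit. Mean±SEM, unpaired t-test.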

[1] = ^68Ga-DOTA PET imaging of visceral blood flow; assay type: in vivo, Yucatan mini-pigs; details: for K1 (unidirectional transfer rate from blood to tissue): 1-tissue compartment model, mean±SEM
Summary of the method: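 Visceral perfusion was measured in anesthetized lean and obese Yucatan mini-pigs during the same session, after GLP-1r imaging. 68Ga-DOTA at 1.2 MBq/kg was given IV over 10 s, followed by a dynamic PET of 10 min in 46 frames. Arterial input came from an arteriovenous loop. Images were partial-volume corrected. K1 came from a one-tissue compartment fit. Mean±SEM, unpaired t-test.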

Substance	GLP-1r binding potential (Vs, distribution volume of specific binding) (GLP-1r; duodenum, lean, fasted)	GLP-1r binding potential (Vs, distribution volume of specific binding) (GLP-1r; duodenum, lean, insulin (clamp plateau))	GLP-1r binding potential (Vs, distribution volume of specific binding) (GLP-1r; duodenum, obese, fasted)	GLP-1r binding potential (Vs, distribution volume of specific binding) (GLP-1r; duodenum, obese, insulin (clamp plateau))	GLP-1r binding potential (Vs, distribution volume of specific binding) (GLP-1r; pancreas, obese, fasted)	GLP-1r binding potential (Vs, distribution volume of specific binding) (GLP-1r; subcutaneous fat, lean, fasted)	GLP-1r binding potential (Vs, distribution volume of specific binding) (GLP-1r; subcutaneous fat, obese, fasted)	GLP-1r binding potential (Vs, distribution volume of specific binding) (GLP-1r; visceral fat, lean, fasted)	GLP-1r binding potential (Vs, distribution volume of specific binding) (GLP-1r; visceral fat, obese, fasted)	K1 (unidirectional transfer rate from blood to tissue) ([1]; duodenum, lean)	K1 (unidirectional transfer rate from blood to tissue) ([1]; pancreas, obese)	reduction of K1 for the flow-coded images ([1]; pancreatic level, obese versus lean animals)	K1 (unidirectional transfer rate from blood to tissue) ([1]; subcutaneous fat, lean)	K1 (unidirectional transfer rate from blood to tissue) ([1]; subcutaneous fat, obese)	K1 (unidirectional transfer rate from blood to tissue) ([1]; visceral fat, lean)	K1 (unidirectional transfer rate from blood to tissue) ([1]; visceral fat, obese)
[^68Ga]Ga-DO3A-VS-Cys40-exendin-4	3.02±0.20 mL/ccm	2.62±0.17 mL/ccm	2.87±0.29 mL/ccm	2.88±0.25 mL/ccm	1.49±0.47 mL/ccm	0.13±0.02 mL/ccm	0.06±0.02 mL/ccm	0.44±0.13 mL/ccm	0.13±0.02 mL/ccm	–	–	–	–	–	–	–
^68Ga-DOTA	–	–	–	–	–	–	–	–	–	0.14±0.02 mL ccm^−1 min^−1	0.14±0.05 mL ccm^−1 min^−1	about 90%	0.08±0.03 mL ccm^−1 min^−1	0.01±0.01 mL ccm^−1 min^−1	0.02±0.01 mL ccm^−1 min^−1	0.03±0.01 mL ccm^−1 min^−1
